The values below come from paper PMC10395482 (Heliyon, 2023).

In test [1] the test system is MHCC97L xenograft. Briefly: MHCC97L subcutaneous xenograft. In kind it is in vivo, BALB/c nude mice. Particulars: 14 days. The method in brief:
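Five-week-old male BALB/c nude mice received MHCC97L cells subcutaneously in the axilla (1 × 10^7 cells in 0.1 mL saline). At 50 mm3 they were randomized to groups and given the test compound in saline by tail vein (10, 20, 30 mg/kg; 0.1 mL/20 g). Tumor volume, calculated as (short diameter)2 × long diameter/2, and body weight were recorded every 2 days. Mice were sacrificed after 14 days; one-way ANOVA with Dunnett's test was used.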

Test [2] has as its system chick embryo chorioallantoic membrane. Nature of the test: Chick chorioallantoic membrane. To be noted: VEGF 0.5 μg, 48 h; n = 5. The class given is in vivo. An outline of the steps:
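Fertilized eggs were held at 37 °C and 60% humidity for 5 days and turned 180° every 24 h. On day 6 the shell was opened along the air chamber and sterile rubber rings were placed at the aorta. Test compound in saline (0, 10, 50, 250 μM; 50 μL) was added inside the ring, and eggs were sealed for 48 h. Vascular density was calculated as vessel area/view area from stereomicroscope images.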

Regarding `Clc1ccc(Nc2nnc(Cc3ccncc3)c3ccccc23)cc1` [PTK787], the “Tumor Inhibition Rate” value in test [1] (PTK787 50 mg/kg, n = 5) was determined as 88.78%. Besides, the “Tumor Weight” value in test [1] (PTK787 50 mg/kg, mean ± SD, n = 5, *** p < 0.001 vs saline) is listed as 0.146 ± 0.049 *** g. The “tumor growth, volume and weight (in words)” value in test [1] (SAIF 10, 20, 30 mg/kg or PTK787 50 mg/kg, vs control) is “decreased MHCC97L transplanted tumor growth and significantly reduced mean tumor volume”.
Take VEGF: the “angiogenesis in CAM, VEGF alone” value in test [2] is on record as “significantly increased neoangiogenesis”.
